Measurements from different studies.
Lines come from different studies, so protocols differ.
Target: Myosin light chain kinase family member 4 (MYLK4, Homo sapiens, UniProt Q86YV6)
Sequence (Q86YV6 1-388, as in one of the studies): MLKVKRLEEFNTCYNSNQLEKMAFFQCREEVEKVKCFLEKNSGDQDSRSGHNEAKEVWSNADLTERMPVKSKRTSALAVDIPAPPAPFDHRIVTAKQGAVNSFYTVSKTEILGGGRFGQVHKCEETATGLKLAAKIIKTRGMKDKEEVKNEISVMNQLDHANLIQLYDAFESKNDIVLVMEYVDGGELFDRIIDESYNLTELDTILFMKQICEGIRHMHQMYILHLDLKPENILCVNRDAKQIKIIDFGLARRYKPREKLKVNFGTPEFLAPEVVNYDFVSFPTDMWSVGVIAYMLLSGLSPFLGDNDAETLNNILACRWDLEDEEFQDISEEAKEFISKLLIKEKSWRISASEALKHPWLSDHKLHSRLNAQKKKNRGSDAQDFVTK

The remaining binding of `C[C@@H](c1ccc(-n2cnc3c(N)ncnc32)cc1)N1CCc2nn(C)c(Cc3ccccc3)c2C1=O` is reported as 100% (binding, competition with immobilised ligand; 0.1 µM).
The remaining binding of `N[C@@H]1CCN(c2nccc(-c3cnn4ncccc34)n2)C1` is reported as 100% (binding; 1 µM).
`Nc1ncc2c(n1)-c1c([nH]c3ccc(C#CC4CC4)cc13)CCCC2` gave a remaining binding of 83% (binding, competition with immobilised ligand; 1 µM).
`COc1ccnn2ncc(-c3ccnc(N(C)C)n3)c12` gave a remaining binding of 100% (binding; 1 µM).
The remaining binding of `FC(F)(F)Oc1cccc(-c2cnc3ccc(-c4ccncc4)nn23)c1` is reported as 0.35% (cell-free assay, competition with immobilised ligand; 5 µM).
For `c1cncc(-c2cccc(Nc3nccc(NC4CCCCC4)n3)c2)c1`, the remaining binding was 51% (binding, competition with immobilised ligand; 10 µM).
For `Cc1cnc(Nc2ccc(C(=O)N3CCC(N4CCCC4)CC3)cc2)nc1-c1cc2ccccc2s1`, the remaining binding was 0% (binding, competition with immobilised ligand; 1 µM).
For `CC(=O)c1c(NS(C)(=O)=O)c2cc(-c3ccc(Cl)cc3)c(-c3ccc(Cl)cc3Cl)nc2n(C)c1=O`, the remaining binding was 100% (cell-free assay, competition with immobilised ligand; 1 µM).
For `CN(CCCC(F)(F)F)c1nccc(-c2cnn3ncccc23)n1`, the remaining binding was 100% (binding; 1 µM).
`O=C(NCCCN1CCOCC1)c1ccc(Nc2ncc(Cl)c(-c3ccc(Cl)s3)n2)cc1` has a remaining binding of 0.05% (binding, competition with immobilised ligand; 1 µM).
`Nc1cnc(N2CCc3cc(S(=O)(=O)Nc4c(F)cc(Cl)cc4F)cc(N4CCCC4=O)c32)nc1` gave a remaining binding of 100% (cell-free assay, competition with immobilised ligand; 1 µM).
With `O=C(Nc1c[nH]nc1C(=O)NC1CCNCC1)c1cc(F)cc(F)c1` the remaining binding was 100% (binding, competition with immobilised ligand; 1 µM).
With `Cc1cnn2ncc(-c3ccnc(N(C)C)n3)c2c1` the remaining binding was 80% (binding; 1 µM).
`CCS(=O)(=O)c1cc2cc(C[C@@](O)(CC(C)(C)c3ccc(F)cc3C(N)=O)C(F)(F)F)[nH]c2cn1` gave a remaining binding of 100% (cell-free assay, competition with immobilised ligand; 1 µM).
`O=C(c1ccc(Nc2nccc(-c3cc4ccccc4s3)n2)cc1)N1CCC(N2CCCC2)CC1` has a remaining binding of 0.1% (binding, competition with immobilised ligand; 1 µM).
With `COc1cccc(CNC(=O)c2nc3scc(COCc4ccc(C(=O)O)cc4)c3c(=O)[nH]2)c1` the remaining binding was 100% (cell-free assay, competition with immobilised ligand; 1 µM).
The remaining binding of `COc1cnc(Nc2cccc(S(N)(=O)=O)c2)nc1N1CCN(c2ccccc2)CC1` is reported as 100% (binding, competition with immobilised ligand; 1 µM).
With `CC1CCCN1c1nccc(-c2cnn3ncccc23)n1` (stereo not shown) the remaining binding was 100% (binding; 1 µM).
For `Cc1nc(Cc2cccc(C(F)(F)F)c2)sc1-c1ccc(C(N)=O)nc1`, the remaining binding was 91% (cell-free assay, competition with immobilised ligand; 1 µM).
